Measurements published in ChEMBL document CHEMBL3826935, “Synthesis and Pharmacology of (Pyridin-2-yl)methanol Derivatives as Novel and Selective Transient Receptor Potential Vanilloid 3 Antagonists” (J Med Chem, 2016).

Tests used:
[1] = biological target: Voltage-dependent L-type calcium channel subunit alpha-1C (Homo sapiens, UniProt Q13936); assay: Binding affinity to Cav1.2 (unknown origin) at 10 uM
In short: (§1)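 Selectivity screen at 10 µM across CEREP and internal target panels. Readout is percent binding, with 50% as the threshold.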

[2] = biological target: Voltage-dependent T-type calcium channel subunit alpha-1H (Homo sapiens) (UniProt O95180); assay: Binding affinity to Cav3.2 (unknown origin) at 10 uM; in short: as §1
Chain of Voltage-dependent T-type calcium channel subunit alpha-1H (Homo sapiens) (O95180 whole entry): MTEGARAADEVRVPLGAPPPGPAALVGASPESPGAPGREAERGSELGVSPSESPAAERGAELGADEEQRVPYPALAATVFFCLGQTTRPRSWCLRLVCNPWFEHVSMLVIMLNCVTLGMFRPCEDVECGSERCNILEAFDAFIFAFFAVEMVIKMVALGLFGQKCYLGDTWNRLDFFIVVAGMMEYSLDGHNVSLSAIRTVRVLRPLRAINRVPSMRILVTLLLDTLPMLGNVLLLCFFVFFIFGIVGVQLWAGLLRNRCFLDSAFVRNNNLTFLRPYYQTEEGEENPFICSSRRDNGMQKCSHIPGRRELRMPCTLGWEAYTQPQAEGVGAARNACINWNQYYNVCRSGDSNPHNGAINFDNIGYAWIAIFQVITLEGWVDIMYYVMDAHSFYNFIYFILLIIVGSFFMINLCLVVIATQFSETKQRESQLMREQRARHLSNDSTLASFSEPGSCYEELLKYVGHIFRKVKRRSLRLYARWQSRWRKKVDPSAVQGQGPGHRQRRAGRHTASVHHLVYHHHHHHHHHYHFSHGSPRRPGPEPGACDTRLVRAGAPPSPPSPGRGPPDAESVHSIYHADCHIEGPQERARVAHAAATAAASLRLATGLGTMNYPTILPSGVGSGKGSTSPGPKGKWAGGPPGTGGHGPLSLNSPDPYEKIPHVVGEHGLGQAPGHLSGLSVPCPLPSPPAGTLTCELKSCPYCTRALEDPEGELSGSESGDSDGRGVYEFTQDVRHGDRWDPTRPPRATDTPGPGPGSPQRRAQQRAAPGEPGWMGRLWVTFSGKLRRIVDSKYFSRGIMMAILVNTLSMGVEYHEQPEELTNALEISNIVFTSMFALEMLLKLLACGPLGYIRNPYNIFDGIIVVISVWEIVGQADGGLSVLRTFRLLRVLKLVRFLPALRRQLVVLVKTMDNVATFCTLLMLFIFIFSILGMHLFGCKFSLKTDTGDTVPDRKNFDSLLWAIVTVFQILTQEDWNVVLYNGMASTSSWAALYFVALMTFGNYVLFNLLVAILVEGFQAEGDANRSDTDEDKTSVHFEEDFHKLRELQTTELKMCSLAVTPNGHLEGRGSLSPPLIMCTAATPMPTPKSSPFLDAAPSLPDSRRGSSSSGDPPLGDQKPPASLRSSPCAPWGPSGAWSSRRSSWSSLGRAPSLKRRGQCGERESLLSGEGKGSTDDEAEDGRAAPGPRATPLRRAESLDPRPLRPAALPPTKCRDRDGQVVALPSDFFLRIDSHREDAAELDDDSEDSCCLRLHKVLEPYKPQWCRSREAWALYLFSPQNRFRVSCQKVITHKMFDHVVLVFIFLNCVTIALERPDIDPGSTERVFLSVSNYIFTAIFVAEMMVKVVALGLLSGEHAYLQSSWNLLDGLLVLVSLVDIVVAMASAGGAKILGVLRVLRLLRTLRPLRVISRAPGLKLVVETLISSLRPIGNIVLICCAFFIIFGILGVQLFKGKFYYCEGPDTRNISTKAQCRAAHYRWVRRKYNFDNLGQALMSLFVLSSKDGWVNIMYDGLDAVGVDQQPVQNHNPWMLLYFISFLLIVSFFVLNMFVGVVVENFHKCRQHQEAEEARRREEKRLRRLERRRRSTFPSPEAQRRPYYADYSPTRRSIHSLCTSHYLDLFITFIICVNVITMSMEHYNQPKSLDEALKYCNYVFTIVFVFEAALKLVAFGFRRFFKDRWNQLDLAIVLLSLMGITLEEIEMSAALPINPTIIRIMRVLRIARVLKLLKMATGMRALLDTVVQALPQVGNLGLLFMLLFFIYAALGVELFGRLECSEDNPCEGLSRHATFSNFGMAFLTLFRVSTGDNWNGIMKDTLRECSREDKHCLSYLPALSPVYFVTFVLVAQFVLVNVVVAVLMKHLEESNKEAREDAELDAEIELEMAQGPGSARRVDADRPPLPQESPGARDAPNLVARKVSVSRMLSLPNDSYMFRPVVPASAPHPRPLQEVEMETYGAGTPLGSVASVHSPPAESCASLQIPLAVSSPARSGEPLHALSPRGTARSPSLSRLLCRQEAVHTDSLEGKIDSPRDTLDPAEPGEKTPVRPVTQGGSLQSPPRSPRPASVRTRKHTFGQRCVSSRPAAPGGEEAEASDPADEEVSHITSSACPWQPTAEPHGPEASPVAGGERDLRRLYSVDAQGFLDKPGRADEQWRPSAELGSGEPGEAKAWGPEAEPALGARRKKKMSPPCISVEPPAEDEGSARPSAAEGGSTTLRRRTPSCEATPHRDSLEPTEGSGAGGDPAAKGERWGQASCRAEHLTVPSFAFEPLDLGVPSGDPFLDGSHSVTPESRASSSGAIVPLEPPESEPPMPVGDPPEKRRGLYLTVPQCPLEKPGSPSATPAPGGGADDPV

[3] = Total plasma clearance in rat at 1 mg/kg, iv; format: ADME, organism-based
In short: (§2)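 Rat pharmacokinetics: iv dose 1 mg/kg; po dose 1 or 2 mg/kg depending on compound. AUC taken over 0–8 h. Unbound parameters calculated using plasma free fraction.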

[4] = […] plasma clearance in rat at 1 mg/kg, iv; format: ADME, organism-based; settings: read-out: CL free (converted); in short: as §2
[5] = Cmax in rat at 1 mg/kg, iv or 2 mg/kg, po; format: ADME, organism-based; settings: in vivo; in short: as §2
[6] = AUC(0 to 8 hrs) in rat at 2 mg/kg, po; format: ADME, organism-based; design: time < 6 hr, dose 2 mg/kg, route oral; settings: in vivo; in short: as §2
Rattus norvegicus [7] = assay: Antiallodynic activity in Sprague-Dawley rat reserpine model of central pain assessed as increase in reserpine induced muscle pressure threshold at 10 to 100 mg/kg, po measured at 1 hr post dosing; format: functional, organism-based
Rattus norvegicus [8] = assay: Toxicity in chronic constriction injury Sprague-Dawley rat model of neuropathic pain assessed as overt impairments at 10 to 100 mg/kg, po; format: organism-based; settings: in vivo
Rattus norvegicus [9] = assay: Toxicity in sciatic nerve ligation Sprague-Dawley rat model of neuropathic pain assessed as overt impairments at 10 to 100 mg/kg, po; format: organism-based; settings: in vivo
Rattus norvegicus [10] = assay: Toxicity in Sprague-Dawley rat reserpine model of central pain assessed as overt impairments at 10 to 100 mg/kg, po; format: organism-based; settings: in vivo
Rattus norvegicus [11] = assay: Toxicity in Sprague-Dawley rat reserpine model of central pain assessed as behavioral changes at 10 to 100 mg/kg, po; format: organism-based; settings: in vivo
[12] = Ratio of drug level in plasma to brain in Sprague-Dawley rat; format: ADME, cell-free; settings: in vivo
Liver microsome = assay: Unbound intrinsic clearance in human liver microsomes after 5 hrs by LC-MS/MS analysis; format: ADME
In short: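 Microsomal stability run in an automated high-throughput plate format. Intrinsic clearance corrected for nonspecific microsomal binding using measured unbound fraction (fu,mic), reported as unbound Clint in L/h/kg.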

[13] = biological target: T1, Transient receptor potential cation channel subfamily V member 3 (Homo sapiens) (UniProt Q8NET8); assay: Antagonist activity at human TRPV3 expressed in recombinant HEK293 cells assessed as free plasma level adjusted concentration for inhibition of 2-APB induced calcium flux by FLIPR analysis; format: cell-based
T1 sequence (whole entry): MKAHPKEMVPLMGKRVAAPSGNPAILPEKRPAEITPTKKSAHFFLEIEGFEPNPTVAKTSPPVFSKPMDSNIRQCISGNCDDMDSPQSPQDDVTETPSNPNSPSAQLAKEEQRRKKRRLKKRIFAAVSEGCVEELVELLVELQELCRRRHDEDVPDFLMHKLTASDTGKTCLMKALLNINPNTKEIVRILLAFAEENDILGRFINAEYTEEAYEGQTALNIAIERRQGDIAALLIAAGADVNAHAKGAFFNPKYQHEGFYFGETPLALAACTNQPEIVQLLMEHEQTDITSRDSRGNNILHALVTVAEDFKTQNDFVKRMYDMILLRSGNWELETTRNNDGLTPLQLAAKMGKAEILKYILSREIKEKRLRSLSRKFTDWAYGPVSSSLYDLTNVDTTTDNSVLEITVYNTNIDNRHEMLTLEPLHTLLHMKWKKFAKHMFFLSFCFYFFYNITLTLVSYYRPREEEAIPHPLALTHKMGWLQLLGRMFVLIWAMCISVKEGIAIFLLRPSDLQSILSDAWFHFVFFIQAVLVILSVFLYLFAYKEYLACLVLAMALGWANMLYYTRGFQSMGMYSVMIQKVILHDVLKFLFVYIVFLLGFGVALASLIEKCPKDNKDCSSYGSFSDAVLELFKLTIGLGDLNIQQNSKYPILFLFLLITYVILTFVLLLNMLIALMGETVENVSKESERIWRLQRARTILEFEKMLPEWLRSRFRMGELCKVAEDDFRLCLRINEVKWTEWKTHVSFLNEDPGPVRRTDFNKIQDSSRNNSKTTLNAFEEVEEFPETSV
In short: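 FLIPR Kb from the 2-APB (60 µM final) Ca2+ flux assay in human TRPV3 HEK293 cells, converted to an unbound value using the measured free fraction in plasma.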

Chain of Voltage-dependent L-type calcium channel subunit alpha-1C (Q13936 whole entry): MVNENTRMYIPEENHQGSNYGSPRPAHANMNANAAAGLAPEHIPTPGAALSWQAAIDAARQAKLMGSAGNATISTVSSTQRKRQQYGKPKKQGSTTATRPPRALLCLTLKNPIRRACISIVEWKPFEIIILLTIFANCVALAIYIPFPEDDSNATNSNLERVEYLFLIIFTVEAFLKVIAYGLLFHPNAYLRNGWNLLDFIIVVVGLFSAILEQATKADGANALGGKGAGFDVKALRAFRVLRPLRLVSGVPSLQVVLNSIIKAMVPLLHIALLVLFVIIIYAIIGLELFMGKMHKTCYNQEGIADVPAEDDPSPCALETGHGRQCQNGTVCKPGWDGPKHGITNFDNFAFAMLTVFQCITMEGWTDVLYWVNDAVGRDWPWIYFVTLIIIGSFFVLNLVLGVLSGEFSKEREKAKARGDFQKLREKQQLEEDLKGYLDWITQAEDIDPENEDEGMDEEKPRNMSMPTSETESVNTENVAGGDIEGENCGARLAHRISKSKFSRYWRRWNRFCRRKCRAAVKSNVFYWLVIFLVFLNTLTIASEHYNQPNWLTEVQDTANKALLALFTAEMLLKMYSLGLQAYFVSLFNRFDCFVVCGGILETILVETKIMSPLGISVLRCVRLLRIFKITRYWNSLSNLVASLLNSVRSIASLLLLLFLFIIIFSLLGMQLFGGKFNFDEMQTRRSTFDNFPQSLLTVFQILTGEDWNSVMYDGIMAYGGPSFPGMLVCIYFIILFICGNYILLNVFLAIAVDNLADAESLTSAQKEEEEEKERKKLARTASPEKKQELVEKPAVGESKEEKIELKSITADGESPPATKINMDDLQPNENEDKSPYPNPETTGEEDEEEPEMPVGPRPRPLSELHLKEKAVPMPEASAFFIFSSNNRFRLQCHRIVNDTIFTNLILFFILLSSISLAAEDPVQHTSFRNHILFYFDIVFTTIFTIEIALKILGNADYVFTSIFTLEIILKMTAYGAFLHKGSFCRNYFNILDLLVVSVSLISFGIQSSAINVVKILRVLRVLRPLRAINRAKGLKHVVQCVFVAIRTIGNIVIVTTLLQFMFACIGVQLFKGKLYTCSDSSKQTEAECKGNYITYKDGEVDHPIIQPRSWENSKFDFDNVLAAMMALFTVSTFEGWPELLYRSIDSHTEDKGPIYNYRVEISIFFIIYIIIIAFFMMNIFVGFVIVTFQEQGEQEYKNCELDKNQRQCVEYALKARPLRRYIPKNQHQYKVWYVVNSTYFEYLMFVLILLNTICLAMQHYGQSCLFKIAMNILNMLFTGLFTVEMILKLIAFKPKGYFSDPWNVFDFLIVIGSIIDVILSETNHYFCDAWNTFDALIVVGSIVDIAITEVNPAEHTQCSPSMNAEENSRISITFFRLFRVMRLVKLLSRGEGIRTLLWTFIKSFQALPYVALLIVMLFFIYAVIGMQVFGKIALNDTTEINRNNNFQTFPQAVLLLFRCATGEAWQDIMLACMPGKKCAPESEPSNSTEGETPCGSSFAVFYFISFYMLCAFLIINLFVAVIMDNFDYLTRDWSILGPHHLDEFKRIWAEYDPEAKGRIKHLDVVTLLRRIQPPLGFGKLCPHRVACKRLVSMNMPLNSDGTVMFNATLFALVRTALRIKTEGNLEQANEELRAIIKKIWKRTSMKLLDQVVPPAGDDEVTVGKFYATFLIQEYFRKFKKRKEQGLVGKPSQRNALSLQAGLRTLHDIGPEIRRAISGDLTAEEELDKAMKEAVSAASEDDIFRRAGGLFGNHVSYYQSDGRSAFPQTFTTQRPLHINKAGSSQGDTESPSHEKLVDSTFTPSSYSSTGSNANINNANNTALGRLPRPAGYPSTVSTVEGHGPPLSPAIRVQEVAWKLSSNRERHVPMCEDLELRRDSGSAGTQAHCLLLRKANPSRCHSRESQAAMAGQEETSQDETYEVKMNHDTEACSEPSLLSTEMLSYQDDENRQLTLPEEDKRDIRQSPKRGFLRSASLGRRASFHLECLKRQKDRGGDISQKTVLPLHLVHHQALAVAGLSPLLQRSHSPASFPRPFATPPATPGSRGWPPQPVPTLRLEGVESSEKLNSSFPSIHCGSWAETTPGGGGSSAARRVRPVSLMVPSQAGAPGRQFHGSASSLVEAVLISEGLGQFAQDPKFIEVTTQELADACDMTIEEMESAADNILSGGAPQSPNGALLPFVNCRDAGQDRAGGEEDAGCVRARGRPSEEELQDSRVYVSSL

In the case of `C[C@]1(O)C[C@](c2cc(C(F)(F)F)ccn2)([C@H](O)c2ccccn2)C1` (mixture of isomers), the Activity [1] is reported as under 50%, the Activity [2] is reported as under 50% and the clearance [3] is reported as 26.7 mL/min/kg. For the same compound, the clearance [4] was 41.7 mL/min/kg, the Cmax [5] was 190 ng/mL and the AUC(0-t) at 6 h [6] was 380 ng·h/mL. The Activity (Rattus norvegicus [7]) was “Dose-dependent effect”, the Activity (Rattus norvegicus [8]) was “Non-toxic” and the Activity (Rattus norvegicus [9]) was “Non-toxic”. For the same compound, the Activity (Rattus norvegicus [10]) was “Non-toxic”, the Activity (Rattus norvegicus [11]) was “Non-toxic” and the Ratio [12] was 1. It also gave a CL free (Liver microsome) of 33 mL/min/kg and a Kb [13] of 620 nM.
